The target of the first assay is T1, Huntingtin (Homo sapiens, UniProt P42858). In words: Inhibition of Huntingtin protein aggregation by cell based assay.
T1 sequence (P42858 whole entry): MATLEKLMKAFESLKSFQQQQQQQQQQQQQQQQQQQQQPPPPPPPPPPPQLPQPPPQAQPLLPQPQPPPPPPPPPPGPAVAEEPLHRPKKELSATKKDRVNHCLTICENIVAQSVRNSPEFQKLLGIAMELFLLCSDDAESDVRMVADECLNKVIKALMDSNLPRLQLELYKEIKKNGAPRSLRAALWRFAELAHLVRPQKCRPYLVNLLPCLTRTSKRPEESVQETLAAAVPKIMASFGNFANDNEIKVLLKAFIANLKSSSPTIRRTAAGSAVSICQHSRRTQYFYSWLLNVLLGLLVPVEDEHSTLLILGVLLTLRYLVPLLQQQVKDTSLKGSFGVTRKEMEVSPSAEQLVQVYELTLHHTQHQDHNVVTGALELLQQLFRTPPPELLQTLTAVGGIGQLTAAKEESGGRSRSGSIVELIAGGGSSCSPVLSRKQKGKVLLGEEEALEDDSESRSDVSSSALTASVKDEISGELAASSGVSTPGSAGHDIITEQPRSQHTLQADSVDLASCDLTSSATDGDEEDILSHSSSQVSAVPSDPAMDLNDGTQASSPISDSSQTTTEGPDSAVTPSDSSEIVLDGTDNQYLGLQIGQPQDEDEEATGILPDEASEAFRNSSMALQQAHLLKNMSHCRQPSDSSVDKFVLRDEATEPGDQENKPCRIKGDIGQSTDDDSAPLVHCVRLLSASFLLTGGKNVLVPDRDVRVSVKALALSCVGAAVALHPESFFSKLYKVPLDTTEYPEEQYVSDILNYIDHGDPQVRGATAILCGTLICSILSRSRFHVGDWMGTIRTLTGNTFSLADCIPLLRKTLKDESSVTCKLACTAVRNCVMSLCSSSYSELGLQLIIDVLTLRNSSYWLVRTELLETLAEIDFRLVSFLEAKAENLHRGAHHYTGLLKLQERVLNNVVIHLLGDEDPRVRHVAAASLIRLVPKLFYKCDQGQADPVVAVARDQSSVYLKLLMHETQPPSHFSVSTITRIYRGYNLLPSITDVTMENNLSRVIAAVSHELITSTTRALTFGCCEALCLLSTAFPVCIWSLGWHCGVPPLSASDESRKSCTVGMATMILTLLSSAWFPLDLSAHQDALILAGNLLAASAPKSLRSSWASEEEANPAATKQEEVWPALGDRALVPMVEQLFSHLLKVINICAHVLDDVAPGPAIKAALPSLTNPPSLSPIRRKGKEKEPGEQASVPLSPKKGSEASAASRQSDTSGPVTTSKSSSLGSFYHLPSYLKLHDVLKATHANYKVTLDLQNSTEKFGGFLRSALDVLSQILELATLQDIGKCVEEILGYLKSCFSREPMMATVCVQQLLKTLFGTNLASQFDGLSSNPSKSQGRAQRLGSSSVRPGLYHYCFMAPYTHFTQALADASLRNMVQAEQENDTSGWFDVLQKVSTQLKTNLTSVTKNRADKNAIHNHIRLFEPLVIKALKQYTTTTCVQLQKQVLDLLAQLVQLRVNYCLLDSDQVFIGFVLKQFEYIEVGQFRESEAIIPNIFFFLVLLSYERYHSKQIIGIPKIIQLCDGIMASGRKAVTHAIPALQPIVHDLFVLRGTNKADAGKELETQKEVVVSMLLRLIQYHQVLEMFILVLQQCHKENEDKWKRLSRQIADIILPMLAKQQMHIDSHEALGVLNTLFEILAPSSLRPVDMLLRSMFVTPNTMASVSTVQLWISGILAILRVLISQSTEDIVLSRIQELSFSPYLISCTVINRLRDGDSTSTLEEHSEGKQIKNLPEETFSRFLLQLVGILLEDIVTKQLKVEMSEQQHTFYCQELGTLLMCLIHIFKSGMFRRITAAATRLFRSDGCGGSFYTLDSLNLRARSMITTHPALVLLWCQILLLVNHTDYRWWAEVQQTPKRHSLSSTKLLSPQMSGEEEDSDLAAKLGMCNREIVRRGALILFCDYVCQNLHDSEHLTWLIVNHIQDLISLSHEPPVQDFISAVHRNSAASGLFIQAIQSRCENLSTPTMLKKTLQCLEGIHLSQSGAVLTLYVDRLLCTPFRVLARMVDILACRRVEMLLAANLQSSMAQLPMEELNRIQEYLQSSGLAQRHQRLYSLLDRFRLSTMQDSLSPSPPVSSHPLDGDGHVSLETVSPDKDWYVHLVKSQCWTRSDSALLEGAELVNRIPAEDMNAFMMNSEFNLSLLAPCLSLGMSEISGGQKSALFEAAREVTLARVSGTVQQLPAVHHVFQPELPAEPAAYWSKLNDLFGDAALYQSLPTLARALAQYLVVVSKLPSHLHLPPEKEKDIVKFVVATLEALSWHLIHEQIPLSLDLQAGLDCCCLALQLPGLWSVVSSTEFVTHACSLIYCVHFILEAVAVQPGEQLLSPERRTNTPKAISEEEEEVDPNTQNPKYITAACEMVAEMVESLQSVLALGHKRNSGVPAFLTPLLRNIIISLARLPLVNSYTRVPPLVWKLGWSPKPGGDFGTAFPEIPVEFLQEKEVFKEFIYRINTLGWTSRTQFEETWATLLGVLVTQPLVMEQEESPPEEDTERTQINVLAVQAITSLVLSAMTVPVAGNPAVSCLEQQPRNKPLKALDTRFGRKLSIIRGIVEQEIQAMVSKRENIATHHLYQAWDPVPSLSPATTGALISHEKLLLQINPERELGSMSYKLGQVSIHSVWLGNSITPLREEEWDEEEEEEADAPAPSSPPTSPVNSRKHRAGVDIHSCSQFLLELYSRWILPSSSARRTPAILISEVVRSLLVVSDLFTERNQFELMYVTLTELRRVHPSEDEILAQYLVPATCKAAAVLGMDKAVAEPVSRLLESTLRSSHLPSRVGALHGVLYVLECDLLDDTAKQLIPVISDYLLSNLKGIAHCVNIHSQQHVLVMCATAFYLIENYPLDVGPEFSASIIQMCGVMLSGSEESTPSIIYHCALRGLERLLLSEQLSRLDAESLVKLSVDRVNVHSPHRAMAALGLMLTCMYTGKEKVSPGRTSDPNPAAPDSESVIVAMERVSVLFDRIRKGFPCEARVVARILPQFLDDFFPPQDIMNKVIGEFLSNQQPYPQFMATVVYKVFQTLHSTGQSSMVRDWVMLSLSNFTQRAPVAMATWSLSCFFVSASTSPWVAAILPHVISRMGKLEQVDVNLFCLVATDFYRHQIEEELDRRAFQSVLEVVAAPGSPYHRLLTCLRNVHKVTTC
Settings: not given; call rule not given here
In short, it runs like this: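 Stable transfectants express mutant huntingtin fused to mCFP from a tet-regulatable gene. Cells are seeded in 96-well format and treated with compound for 72 h. Controls are 2 μg/mL doxycycline and 0.1% DMSO (no dox). Aggregation is scored as the presence and magnitude of fluorescent intracellular inclusions (% cells with aggregates, aggregates per cell), and an IC50 is derived.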
On to `Fc1ccc2ncnc(NCCc3ccc(Cl)cc3)c2c1`, for which the IC50 (commonly the point on the concentration scale where inhibition reaches its midpoint) is listed as “Not Active”. On the same count and under the same terms, as for `Clc1ccc2ncnc(NCCc3ccc(OCc4ccccc4)cc3)c2c1`, the entry is “Not Active”; as for `Clc1ccc2ncnc(NCCc3ccc(Oc4ccccc4)cc3)c2c1`, “Not Active”; as for `Nc1ccc2ncnc(NCCc3ccc(Oc4ccccc4)cc3)c2c1`, “Not Active”. Take `Clc1ccc(CCNc2ncnc3ccc(Br)cc23)cc1`: the IC50 entry is reported as “Not Active”.

In the case of `Brc1ccc2ncnc(N3CCN(Cc4ccc5c(c4)OCO5)CC3)c2c1`, the IC50 result was “Not Active”.

`Clc1ccc2ncnc(NCCc3ccc(OC4CCCC4)cc3)c2c1`: the IC50 entry is listed as “Not Active”.

Still in this assay, the particulars now being: read-out: IC50.
Take `Fc1ccc2ncnc(N3CCN(Cc4ccc5c(c4)OCO5)CC3)c2c1`: the IC50 is over 10 µM. `Brc1ccc2ncnc(NCc3ccccc3)c2c1`: the IC50 came to 6.13 µM.

With `Oc1ccc(CCNc2ncnc3ccc(F)cc23)cc1`, the IC50 is 6.38 µM. Take `Clc1ccc(CCNc2ncnc3ccccc23)cc1`: the IC50 is 10.5 µM.

For `CCOC(=O)COc1ccc(CCNc2ncnc3ccc(Cl)cc23)cc1`, the IC50 stood at 4.48 µM.

`CN1CCN(c2ncnc3ccc(Cl)cc23)CC1`: the IC50 was over 10 µM. For `C=CCNc1ncnc2ccc(Br)cc12`, the IC50 came to 5.36 µM.

Take `CCN1CCN(c2ncnc3ccc(Br)cc23)CC1`: the IC50 was determined as 2.21 µM. With `Oc1ccc(CCNc2ncnc3ccc(Br)cc23)cc1`, the concentration for half-maximal inhibition (IC50) stood at 1.11 µM. For `Oc1ccc(CCNc2ncnc3ccccc23)cc1`, the IC50 was over 15.8 µM. For `CN1CCN(c2ncnc3ccc(Br)cc23)CC1`, the IC50 is 1.31 µM. The same measure, in the same setting: as for `CCN1CCN(c2ncnc3ccccc23)CC1`, the figure is over 10 µM; as for `CN1CCN(c2ncnc3ccccc23)CC1`, over 10 µM; as for `CCN1CCN(c2ncnc3ccc(F)cc23)CC1`, 5.26 µM. Turning to `CCCNc1ncnc2ccc(Br)cc12`, the IC50 is 8.13 µM. For the compound `CN1CCN(c2ncnc3ccc(F)cc23)CC1`, the IC50 is over 10 µM. Regarding `Oc1ccc(CCNc2ncnc3ccc(Cl)cc23)cc1`, the IC50 amounted to 0.71 µM. As to `Clc1ccc(CCNc2ncnc3ccc(Cl)cc23)cc1`, the IC50 came out at 3.44 µM. For `Clc1ccc2ncnc(N3CCN(Cc4ccc5c(c4)OCO5)CC3)c2c1`, the half-inhibitory concentration (IC50) stood at 1.07 µM. As for `CCN1CCN(c2ncnc3ccc(Cl)cc23)CC1`, the IC50 stood at 3.63 µM. Consider `Brc1ccc2ncnc(N3CCNCC3)c2c1`, for which the IC50 worked out at 2.74 µM. For `c1ccc2c(N3CCN(Cc4ccc5c(c4)OCO5)CC3)ncnc2c1`, the IC50 is over 10 µM.

In the next assay the target is T1, Huntingtin. The experiment in a line: Inhibition of Huntingtin protein aggregation by yeast based assay.
Settings: not given
For the compound `Brc1ccc2ncnc(NCc3ccccc3)c2c1`, the EC50 (in general, the concentration giving half of the maximal effect) worked out at 50 µM. In the case of `C=CCNc1ncnc2ccc(Br)cc12`, the response was half-maximal at 50 µM (EC50). On the same count and under the same terms, as for `CCCNc1ncnc2ccc(Br)cc12`, the figure is 50 µM.

These data come from ChEMBL document CHEMBL1153324, “Potent inhibitors of Huntingtin protein aggregation in a cell-based assay” (Bioorg Med Chem Lett, 2009).
